Assay results gathered from unrelated publications.
Lines come from different studies, so protocols differ.
CASP9: Caspase-9 (CASP9, Homo sapiens, UniProt P55211)
MMP1: Interstitial collagenase (MMP1, Homo sapiens, UniProt P03956)
SLC5A7: High affinity choline transporter 1 (SLC5A7, Homo sapiens, UniProt Q9GZV3)

Compound	target	test	setting	inhibition
N=C(N)c1ccc2cc(OC(=O)c3ccc(N=C(N)N)cc3)ccc2c1	CASP9	enzyme activity, inhibitor	10 µM	0%
C#Cc1n[nH]c2c(-c3cn([C@@H](C)c4ccccc4)c(=O)[nH]c3=O)cc(F)cc12	TRAF2 and NCK-interacting protein kinase (TNIK, Homo sapiens, UniProt Q9UKE5)	enzyme activity, inhibitor	0.1 µM	-0.3%
O=C(Nc1cccnn1)N1CCN([C@@H]2CCOc3cc(C(F)(F)F)ccc32)CC1	CASP9	cell-free assay	20 µM	-4%
Cc1ncc(C)n2nc(/C=C/c3nc(N4CCCC4)cc(N4CCOCC4)n3)nc12	MMP1	enzyme activity, inhibitor	10 µM	7%
CCOC(=O)c1ccc(OC(=O)CCCCCNC(=N)N)cc1	MMP1	enzyme activity, inhibitor	10 µM	2%
CCOC(=O)N1C[C@H]2C[C@@H]1C[C@@H]2c1ccc(-c2cc(C(=O)OCC(=O)N(C)C)cc3cc(-c4ccc(C(F)(F)F)cc4)ccc23)cc1	P2Y purinoceptor 14 (P2RY14, Homo sapiens, UniProt Q15391)	cell-free assay, inhibitor	10 µM	12.2%
COc1ccc(S(=O)(=O)N(CC(=O)NO)CC(C)C)cc1	MMP1	enzyme activity, inhibitor	10 µM	77%
C#Cc1n[nH]c2c(-c3cn([C@@H](C)c4ccccn4)c(=O)[nH]c3=O)cc(F)cc12	TGF-beta receptor type-1 (TGFBR1, Homo sapiens, UniProt P36897)	enzyme activity, inhibitor	0.1 µM	1.5%
CN(C)C(=O)COC(=O)Cc1ccc(OC(=O)c2ccc(NC(=N)N)cc2)cc1	MMP1	enzyme activity, inhibitor	10 µM	3%
CN(CCN1CCC(OC(=O)Nc2ccccc2-c2ccccc2)CC1)C(=O)c1ccc(CN2CCC(C(N)=O)CC2)cc1	SLC5A7	ligand displacement, radioligand	1 µM	-6%
COC(=O)CC[C@H](NC(=O)[C@H](CC(C)C)NC(=O)OCc1ccccc1)C(=O)N[C@@H](Cc1cnc[nH]1)C(=O)N[C@@H](CC(=O)OC)C(=O)CF	CASP9	enzyme activity, inhibitor	0.1 µM	7%
COc1ccc(S(=O)(=O)N2CCCCC2)cc1C	SLC5A7	ligand displacement, radioligand	10 µM	< 30%
COc1cc(Nc2ncc(F)c(Nc3ccc4c(n3)NC(=O)C(C)(C)O4)n2)cc(OC)c1OC	Cyclin-dependent kinase-like 1 (CDKL1, Homo sapiens, UniProt Q00532)	binding, competition with immobilised ligand	10 µM	84%
Cn1cc(-c2cccc(N3CCc4c(sc5c4CC(C)(C)C5)C3=O)c2CO)cc(Nc2ccncn2)c1=O	Eukaryotic elongation factor 2 kinase (EEF2K, Homo sapiens, UniProt O00418)	enzyme activity, inhibitor	1 µM	2%
C[C@H](C(=O)N[C@H]1COc2ccccc2[C@@H]1S(C)(=O)=O)c1ccc(F)cc1	MMP1	enzyme activity, inhibitor	10 µM	13%
